# Measurements published in ChEMBL document CHEMBL3525913, “Metabolism-dependent inhibition of CYP3A4 by lapatinib: evidence for formation of a metabolic intermediate complex with a nitroso/oxime metabolite formed via a nitrone intermediate” (Drug Metab Dispos, 2013).
# Assays:
# Liver microsome = experiment: Drug level in human liver microsomes treated with lapatinib at 50 uM by LC/MS/MS analysis; format: ADME
# Summary of the method: (§1)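 Lapatinib 50 μM (added in DMSO) incubated 30 min at 37°C in 100 mM potassium phosphate pH 7.4 with HLM 1 mg/mL or recombinant CYP3A4+b5 / CYP3A5+b5 100 pmol/mL. Reaction started with NADPH 1 mM. Protein re-isolated by ultracentrifugation (100,000 x g, 4°C, 60 min), washed (KCl/EDTA), resuspended in phosphate buffer, ±2 mM ferricyanide 10 min 37°C, quenched with acetonitrile, then high-resolution LC/MS profiling.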
# [1] = Retention time of the compound by LC/MS/MS analysis relative to lapatinib; format: physicochemical
# Summary of the method: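 Phenyl UPLC column (1.7 μm, 2.1 x 100 mm), 0.1% formic acid in water/acetonitrile, 0.4 mL/min. Gradient: 10% organic for 1 min, to 90% over 13 min, held 0.5 min. Detection by accurate-mass MS. Retention times expressed relative to lapatinib.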
# Cytochrome P450 3A4 = Cytochrome P450 3A4 (Homo sapiens, UniProt P08684); experiment: Activity of recombinant CYP3A4 (unknown origin) assessed as compound formation treated with lapatinib at 50 uM by LC/MS/MS analysis; format: ADME; conditions: recombinant enzyme; summary of the method: as §1
# Cytochrome P450 3A4, sequence (P08684 whole entry): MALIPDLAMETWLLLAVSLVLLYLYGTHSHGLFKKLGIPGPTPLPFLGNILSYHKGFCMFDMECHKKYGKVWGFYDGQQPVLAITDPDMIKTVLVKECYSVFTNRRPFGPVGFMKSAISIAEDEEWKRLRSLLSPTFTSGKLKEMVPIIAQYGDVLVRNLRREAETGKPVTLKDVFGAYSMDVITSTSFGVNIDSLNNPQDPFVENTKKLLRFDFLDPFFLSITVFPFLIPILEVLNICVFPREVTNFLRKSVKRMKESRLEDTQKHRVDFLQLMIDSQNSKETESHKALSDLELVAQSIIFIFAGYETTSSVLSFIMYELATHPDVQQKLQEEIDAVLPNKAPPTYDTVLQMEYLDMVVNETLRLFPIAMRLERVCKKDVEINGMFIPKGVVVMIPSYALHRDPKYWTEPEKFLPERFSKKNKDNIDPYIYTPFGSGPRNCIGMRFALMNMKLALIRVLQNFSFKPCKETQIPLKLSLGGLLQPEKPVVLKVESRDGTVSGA
# Cytochrome P450 3A5 = Cytochrome P450 3A5 (Homo sapiens, UniProt P20815); experiment: Activity of recombinant CYP3A5 (unknown origin) assessed as compound formation treated with lapatinib at 50 uM by LC/MS/MS analysis; format: ADME; conditions: recombinant enzyme; summary of the method: as §1
# Cytochrome P450 3A5, sequence (P20815 whole entry): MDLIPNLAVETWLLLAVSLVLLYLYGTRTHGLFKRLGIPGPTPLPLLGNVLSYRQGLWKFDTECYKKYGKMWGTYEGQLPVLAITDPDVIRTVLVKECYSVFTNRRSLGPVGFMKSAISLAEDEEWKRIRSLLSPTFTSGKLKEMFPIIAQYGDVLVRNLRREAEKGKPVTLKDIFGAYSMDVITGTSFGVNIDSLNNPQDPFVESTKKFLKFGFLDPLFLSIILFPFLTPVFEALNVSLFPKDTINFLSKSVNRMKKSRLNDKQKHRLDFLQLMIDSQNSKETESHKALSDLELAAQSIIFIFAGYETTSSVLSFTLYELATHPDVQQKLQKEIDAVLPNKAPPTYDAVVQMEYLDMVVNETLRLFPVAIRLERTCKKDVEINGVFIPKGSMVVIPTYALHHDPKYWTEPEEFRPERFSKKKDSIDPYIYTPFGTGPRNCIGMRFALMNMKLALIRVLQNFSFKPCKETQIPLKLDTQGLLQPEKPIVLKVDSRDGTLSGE
Drug metabolism (Liver microsome),Ratio [1],Drug metabolism (Cytochrome P450 3A4),Drug metabolism (Cytochrome P450 3A5),Structure (SMILES)
metabolite_detected,1.11,metabolite_detected,metabolite_detected,CS(=O)(=O)CC/[N+]([O-])=C/c1ccc(-c2ccc3ncnc(Nc4ccc(OCc5cccc(F)c5)c(Cl)c4)c3c2)o1
metabolite_detected,1.18,metabolite_detected,metabolite_detected,O/N=C/c1ccc(-c2ccc3ncnc(Nc4ccc(OCc5cccc(F)c5)c(Cl)c4)c3c2)o1
